# High-throughput results (PubChem)
# NF-kB expr up: activators of NF-kB expression in neurons, primary screen, cell-based, HTS | 190,000 tested, 1.6% active | fold change at 12.5 µM | human neuronal cells, NF-kB reporter expression; active compounds read high | AID 1239, 2008; in the data active means fold change above about 3.3
# APP 5'UTR act: activators of APP 5'UTR luciferase reporter, primary screen, SH-SY5Y cells | SH-SY5Y APP 5'UTR luciferase reporter, luminescence; zero percent = DMSO vehicle wells | activation, % at 2 µM | 190,000 tested, 1% active | AID 1276, 2008;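 active means activation above a set limit, based on mean plus 3 SD of controls, cut at about 140% in these data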
# Pf gametocyte: late stage P. falciparum gametocyte viability inhibitors, primary screen, ATP luminescence, HTS | P. falciparum stage V gametocytes, 24 h | inhibition, % at 10.9 µM | 150,000 tested, 0.065% active | AID 743093, 2013;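 active means inhibition above the mean plus 3 SD of compounds within the control limits, set per campaign, cut at about 38% in these data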;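 further: 0% = DMSO wells and 100% = medium only without gametocytes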
# STAT1 act: STAT1 signaling activators, primary screen, cell-based, HTS, luciferase reporter. activation (% of control), % at 5.5 µM. AID 932, 2007. NIH 3T3 STAT1-luciferase reporter, IFN-gamma, luminescence; 100% = IFN-gamma alone, no compound. 200,000 tested, 2.6% active;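 active means activation above the screen-wide mean activation plus 3 SD, cut at about 130% in these data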;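 further: raw ratio to IFN-gamma control signal so 100% means no change and 0% no light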
# FLuc inhib CS: firefly luciferase enzyme inhibitors, primary screen, artefact control for luciferase-based inhibitor screens, biochemical, luminescence, ATPLite | 10 min | Luciferin 4-monooxygenase (Photinus pyralis), P08659 | inhibition, % at 10 µM | AID 1006, 2008 | 200,000 tested, 1.5% active;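 active means inhibition above about 50% when tested at 10 µM, limit read from the data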
# Target sequence (P08659 whole entry, looked up): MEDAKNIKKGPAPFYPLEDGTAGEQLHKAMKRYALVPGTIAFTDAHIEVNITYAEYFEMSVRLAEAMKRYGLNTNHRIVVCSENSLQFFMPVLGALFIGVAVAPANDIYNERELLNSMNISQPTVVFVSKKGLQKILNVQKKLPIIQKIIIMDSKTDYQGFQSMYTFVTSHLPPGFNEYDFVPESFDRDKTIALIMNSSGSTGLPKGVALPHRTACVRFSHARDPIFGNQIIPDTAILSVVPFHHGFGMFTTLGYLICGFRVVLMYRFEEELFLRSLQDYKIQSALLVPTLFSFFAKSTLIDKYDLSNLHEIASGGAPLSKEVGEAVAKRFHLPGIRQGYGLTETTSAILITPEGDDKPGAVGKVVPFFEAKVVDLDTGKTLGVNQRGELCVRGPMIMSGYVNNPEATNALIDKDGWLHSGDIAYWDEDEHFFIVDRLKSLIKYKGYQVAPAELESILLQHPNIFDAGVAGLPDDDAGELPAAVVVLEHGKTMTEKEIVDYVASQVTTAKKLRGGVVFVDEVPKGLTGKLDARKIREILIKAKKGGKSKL
# FLuc act counter: FLuc activators, initial screening, artefact control for FLuc-dependent activation tests, biochemical, ATPlite luminescence; Luciferin 4-monooxygenase (Photinus pyralis), P08659; ATPlite luciferase biochemical, 10 min; 0 = ATP-free wells, 1 = DMSO control; activation factor at 10 µM; 200,000 tested, under 10 active; AID 1027, 2008;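 active means luciferase activation factor, scaled between plate controls, of at least 2 with compound at 10 µM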
#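 assay system = Luciferase/luciferin detection reagent, cell-free biochemical luciferase assay | also added = ATP substrate | times = 10 min post-reagent at room temperature | measured by = luminescence from luciferase reaction | measure = luciferase activation, seen as luminescence increase over controls | benchmarks = low control with PBS replacing ATP, high control enzyme plus ATP without compound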
# * marks the source's active call; other numbers are inactive results; / = no result given. This is a sample that favours compounds with a hit; in the whole collection about 3.5% have one here.
SMILES,NF-kB expr up,APP 5'UTR act,Pf gametocyte,STAT1 act,FLuc inhib CS,FLuc act counter
CC(=O)Nc1cc(-c2ccc(Cl)cc2)[nH]n1,2.3,11,/,144*,9,0.9
O=C(/C=C/c1ccc2c(c1)OCO2)c1ccc(F)cc1,1.6,20,/,108,48,0.5
O=C(NCc1ccco1)c1cc(-c2ccc(F)cc2)on1,2.8,45,-8,142*,8,0.9
Cc1ccc(OC(=O)COc2ccccc2C)c(-n2nc3ccccc3n2)c1,3.8*,91,/,117,0,1
CN1CCN(/N=C/c2ccc(N(c3ccccc3)c3ccccc3)cc2)CC1,1.1,0,/,97,-6,1.1
N=c1oc2cc(O)ccc2cc1C(=O)Nc1ccccn1,1.4,-10,/,110,16,0.8
COCCNC(=S)N/N=C1\CC(C)CC(C)(C)C1 (centres undefined),1.2,-1,4,103,4,1
CCS(=O)(=O)N1CCC(C(=O)Oc2ccc(C)c(C)c2)CC1,/,/,16,/,/,/
CCOc1ccc(N=Cc2c(O)cc(C)oc2=O)cc1,1.1,7,/,110,53*,0.5
Cc1ccc(-c2nsc3c(N4CCC(C(N)=O)CC4)ncnc23)cc1,1.7,142*,/,104,20,0.8
CCCC(=O)Nc1ccc(NC(=O)c2ccccc2Cl)nc1,1.5,23,/,104,6,0.9
O=C(c1cc(-c2cccc(O)c2)on1)N1CCCCC1,6*,196*,/,85,43,0.6
CN(C)CCCNC(=O)c1ccc(Cl)c(S(=O)(=O)N(C)c2ccccc2)c1,0.98,14,15,95,-2,1
CC(=O)c1ccc(Cc2ccc(C(C)=O)cc2)cc1,1.2,-18,14,101,-2,1
COCCN1Cc2cccc(C(=O)NC(C)c3cccs3)c2C1=O (centres undefined),0.96,/,/,95,-9,1.1
COc1ccc(CC(=O)Nc2ccc(-c3cn4ccccc4n3)cc2)cc1,1.5,-58,/,128,36,0.6
CC1CCCC(NC(=O)COC(=O)/C=C/c2ccc(S(=O)(=O)N3CCOCC3)cc2)C1C (centres undefined),/,/,0,/,/,/
CC(N)c1ccc(Cl)cc1Cl (centres undefined),1,4,5,105,-4,1
O=C(Nc1ccc(NC(=O)C2CC2)nc1)c1ccccn1,0.96,110,/,100,62*,0.4
CCCOc1ccc(/C(O)=C2/C(=O)C(=O)N(CCCn3ccnc3)C2c2ccc(C)o2)cc1 (centres undefined),/,/,4,/,/,/
COc1cccc(N/C=C/C(=O)c2ccc(C)cc2)c1,/,/,-20,/,/,/
S=C(NC1CCCCC1)NC1CC2CCC(C1)N2Cc1ccccc1 (centres undefined),0.96,0,-3,100,-8,1.1
O=C(/C=C\Nc1ccccc1Br)c1ccc2c(c1)OCO2,6*,148*,-12,24,97*,0
CCN(CC)c1ccc(N=Nc2ncn[nH]2)cc1,2.6,49,6,104,82*,0.2
O=C(NCc1ccco1)c1cc([N+](=O)[O-])cc([N+](=O)[O-])c1,1.4,1,25,101,-3,1
SMILES,NF-kB expr up,APP 5'UTR act,Pf gametocyte,STAT1 act,FLuc inhib CS,FLuc act counter
COCCn1c(C)cc(C(=O)COc2ncnc3ccc(Br)cc23)c1C,1.1,0,-8,95,-4,1
CC(C)Cc1cc(C(=O)NCc2cccnc2)no1,1.3,13,/,101,-2,1
COc1ccc(-c2nc(-c3cccs3)no2)cc1,/,/,23,/,/,/
Cc1noc(C)c1S(=O)(=O)N(Cc1ccccc1)C(C)C,/,/,-36,/,/,/
Fc1ccccc1CSc1nnc(-c2cccs2)o1,4.1*,119,-3,146*,11,0.9
Cc1cccc(C)c1NC(=S)N(c1ccccc1)C(C)C,1.1,-2,/,92,-7,1.1
Cc1ccc(N=Cc2c(C)[nH]n(-c3nc4ccccc4[nH]3)c2=O)cc1,0.86,23,22,90,79*,0.2
COc1ccc(-c2cc3cc(-c4cc(OC)c(OC)c(OC)c4)ccc3o2)cc1,/,/,-19,/,/,/
CCOC(=O)c1sc(NC(=O)c2ccc(Cl)s2)cc1C,2.1,76,/,132*,19,0.8
COc1ccc(/C=N/Nc2nccnc2Cl)c(OC)c1,2.4,26,-2,120,52*,0.5
Cc1nc2cc(NC(=O)NCCCO)ccc2o1,1.4,-15,-1,96,-1,1
O=C(NCCc1ccccc1)C(=O)NCc1ccncc1,1.2,-9,17,104,50*,0.5
CN=CC1=C(O)c2ccccc2C1=O,1.2,-5,/,107,-4,1
COC(=O)C(CC(=O)c1ccc(Br)cc1)n1ccnc1 (centres undefined),1.3,-22,/,94,-1,1
Oc1[nH]c2ccccc2c1N=Nc1ccccc1,/,/,6,/,/,/
COc1cc(/C=N/N(C)c2ccccc2)ccc1O,10*,179*,-12,140*,37,0.6
CCOC(=O)C1(Cc2ccccc2C(F)(F)F)CCN(CC2CC2)CC1,1.1,12,31,95,-8,1.1
O=C(O)c1cc(/C=C/c2ccc(N3CCOCC3)cc2)nc2ccccc12,1.9,47,21,64,97*,0
O=C(/C=C\c1ccccc1)Nc1nccs1,6.5*,168*,-42,118,53*,0.5
Nc1ccc(-c2nc3ccc(N)cc3[nH]2)cc1,/,16,6,127,52*,0.5
O=C1/C(=C/Nc2ccc3c(c2)OCO3)CCc2ccccc21,2.2,153*,/,46,94*,0.1
CC(Oc1ccc(Cl)cc1Cl)C(=O)NCCCN1CCOCC1 (centres undefined),1,/,/,96,-5,1
O=[N+]([O-])c1cccc(-c2ccc(C(=S)N3CCOCC3)o2)c1,4.8*,162*,-4,143*,40,0.6
O=C(CN1C(=O)CCC1=O)Nc1nc(-c2ccccn2)cs1,0.63,4,/,97,-3,1
Cc1cccc(OCCC(=O)Nc2c(C)n(C)n(-c3ccccc3)c2=O)c1,1.1,3,1,103,-9,1.1
CCCCN=C1NN=C(c2ccc3c(c2)OCCO3)CS1,2.9,80,15,81,83*,0.2
COc1ccccc1-c1ccc(SCc2ccccc2F)nn1,1.8,37,-5,129*,21,0.8
CCCCOC(=O)Nc1nc2ccc(OC)cc2s1,2.2,32,/,119,6,0.9
